V1aR counter: agonists of human V1a receptor, primary screen, counter-screen for OXTR agonist project, fluorescence, CHO-V1R cells; activation, % at 3 µM; Fluo-8 calcium fluorescence, agonist mode; 0% DMSO, 100% 3 nM vasopressin; 320,000 compounds, 0.25% hits;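 active = activation above the mean activation of all tested compounds plus 3 SD, per screening run, cut at about 20% in these data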;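 also: signal is peak over basal fluorescence ratio across a 100 second FLIPR read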
Target sequence (P37288 whole entry, looked up): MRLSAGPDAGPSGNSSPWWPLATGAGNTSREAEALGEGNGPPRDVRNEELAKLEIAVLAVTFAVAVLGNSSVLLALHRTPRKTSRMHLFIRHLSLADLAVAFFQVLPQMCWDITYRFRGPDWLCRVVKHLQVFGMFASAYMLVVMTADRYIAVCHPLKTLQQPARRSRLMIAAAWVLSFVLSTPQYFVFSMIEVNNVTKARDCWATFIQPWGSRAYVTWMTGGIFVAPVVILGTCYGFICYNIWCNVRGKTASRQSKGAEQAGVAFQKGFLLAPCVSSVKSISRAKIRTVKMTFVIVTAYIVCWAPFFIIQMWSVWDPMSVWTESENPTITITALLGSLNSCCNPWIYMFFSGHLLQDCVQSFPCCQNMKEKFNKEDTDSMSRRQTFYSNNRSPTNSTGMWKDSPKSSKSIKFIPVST
CHRM4 agonist: human M4 muscarinic receptor agonists, primary screen, CHO-K1 cells, Fluo-8 calcium fluorescence. Muscarinic acetylcholine receptor M4 (Homo sapiens), P08173. CHO-K1 hM4/Gqi5; vehicle 0%, full acetylcholine response 100%. activation, % at 3 µM. 360,000 compounds, 0.14% hits. AID 624127, 2012;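 active = activation above the run mean over all test wells plus 3 SD, cut at about 32% in these data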;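 also: peak over basal fluorescence ratio per well then scaled between controls; 0% = DMSO wells and 100% = acetylcholine at EC100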
OXTR ag: human OXTR agonists, primary screen, fluorescence, CHO-OTR cells, Fluo-8 calcium. Oxytocin receptor (Homo sapiens), P30559. AID 2435, 2010. Fluo-8 calcium fluorescence; normalized: DMSO 0%, oxytocin 100%. 320,000 compounds, 0.32% hits. activation, % at 3 µM;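 active = activation above the mean of all tested compounds plus 3 SD, cutoff set per screening run, cut at about 20% in these data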;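 also: peak over basal fluorescence ratio from a 100 s FLIPR kinetic read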
M4 PAM: human M4 muscarinic receptor positive allosteric modulators, primary screen, CHO-K1 cells, Fluo-8 calcium fluorescence; Muscarinic acetylcholine receptor M4 (Homo sapiens), P08173; CHO-K1 hM4/Gqi5, ACh EC20; 0% = ACh EC20, 100% = maximal ACh; activation, % at 3 µM; 360,000 compounds, 0.4% hits; AID 624126, 2012;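 active = activation above its plate's cutoff, the mean activation of sample wells plus 3 SD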
OXTR potentiate: human OXTR potentiators, primary screen, fluorescence, CHO-OTR cells, Fluo-8 calcium | Fluo-8 calcium fluorescence, potentiator mode; 0% = oxytocin EC15, 100% = EC100 | activation, % at 3 µM | 320,000 compounds, 0.061% hits | AID 2445, 2010;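 active = activation above that plate's cutoff, the mean activation of tested compounds plus 3 SD, cut at about 6.6% in these data, passing the limit was not always enough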;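 also: 100% uses oxytocin at 75 nM as the full agonist control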
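System: human OTR in CHO cells; Also added: sub-maximal oxytocin, roughly EC15; Timing: compound 6 min at room temperature before oxytocin, 100 s read; Technique: Fluo-8 intracellular calcium fluorescence, ex 470-495, em 515-575 nm; Controls: oxytocin EC15 low and EC100 high; Replication: singlicate.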
M4 antag: human M4 muscarinic receptor antagonists, primary screen, CHO cells, Fluo-8 calcium fluorescence. inhibition, % at 3 µM. 360,000 compounds, 0.73% hits. Muscarinic acetylcholine receptor M4 (Homo sapiens), P08173. CHO-hM4 cells, ACh EC80;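 active = inhibition above its plate's cutoff, the mean inhibition of sample wells plus 3 SD, cut at about 27% in these data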;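 also: 0% = acetylcholine EC80 with DMSO and 100% = DMSO without agonist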
* = called active by the depositor; nt = no result shown. The list is not random: actives were taken first. Their share in the collection is about 1.5%.

SMILES	V1aR counter	CHRM4 agonist	OXTR ag	M4 PAM	OXTR potentiate	M4 antag
CC1=C(C(=O)Nc2cc(C)ccc2C)C(c2cccs2)NC(=S)N1 (stereo unspecified)	1	1	1	1	-5	1
CCN(CCCNC(=O)C1CCCN(S(=O)(=O)c2cnc[nH]2)C1)c1ccccc1 (stereo unspecified)	2	0	0	-1	6	-2
Nc1ccc(-c2cc(-c3ccc(N)cc3)nc(-c3ccccc3)n2)cc1	3	3	2	-2	-4	-5
COc1ccc(NS(=O)(=O)c2ccc(C(=O)N(C)Cc3ccc(C)o3)cc2)cc1	27*	14	27*	-4	-11	-3
C[C@@H](NCCc1ccc(O)cc1)[C@@H](O)c1ccc(O)cc1	0	1	-1	-8	-2	-11
Cc1ccc(C(C)C)c(OCC(=O)NNC(=O)CC2OC(=O)c3ccccc32)c1 (stereo unspecified)	3	3	2	-4	-3	7
O=C(Cc1ccc(NC(=O)C2CCN(C(=O)C3CC3)CC2)cc1)Nc1cccc(C(=O)N2CCCCC2)c1	nt	-1	nt	10	nt	-2
CCOC(=O)c1ccc(N(C(=O)c2cnccn2)C(C(=O)NC2CCCCC2)c2cn(C)nc2C)cc1 (stereo unspecified)	1	0	0	-3	1	12
Cc1ccc(SCCNC(=S)Nc2cc(C)cc(C)c2)cc1	0	5	-2	-12	-17	16
O=C(NCCN1CCOCC1)c1ccc(Cl)c(S(=O)(=O)N2CCCC2)c1	2	1	1	7	-7	-1
CNCCCN1c2ccccc2CCc2ccccc21	4	10	4	-19	-16	36*
CC(C)n1nnnc1SCC(=O)N1CCOCC1	0	0	2	8	-9	28*
C[N+]1(C)CCC(=C(c2ccccc2)c2ccccc2)CC1	0	0	0	-17	-5	100*
CCCc1cc(C(=O)NNC(=S)NC2CCCCC2)cs1	2	4	-1	18*	-7	2
Cc1sc2ncnc(N3CCC(C(=O)Nc4ccc(Cl)cc4Cl)CC3)c2c1C	0	13	-1	38*	-12	0
O=C(CC[C@H]1O[C@@H](n2ccc(=O)[nH]c2=O)[C@H](O)[C@@H]1O)NCc1ccccc1	nt	1	nt	4	nt	2
COC(=O)c1ccccc1S(=O)(=O)N1CCC(C(=O)NCC2CCCO2)CC1 (stereo unspecified)	0	1	-1	-2	-3	3
COc1cc(C(=O)Oc2cccc(Nc3ncnc4ccccc34)c2)cc(OC)c1OC	6	17	6	-28	-11	31*
CC1CN(c2ccc(Oc3ccccc3)cc2)c2nc3c(c(=O)[nH]c(=O)n3C)n2C1 (stereo unspecified)	nt	1	nt	17*	nt	-11
CCS(=O)(=O)N1CCN(C(=O)c2ccco2)CC1	0	2	0	3	-10	-1
COc1ccc2nc(S(=O)Cc3ncc(C)c(OC)c3C)[nH]c2c1 (stereo unspecified)	0	1	-1	-16	-2	42*
C=CCn1c(SCC(=O)N(CC)CC)nc(O)cc1=O	0	1	0	-1	-2	9
CCCc1cc(=O)oc2cc(C)cc(OCC(=O)NC(Cc3c[nH]c4ccc(O)cc34)C(=O)O)c12 (stereo unspecified)	0	1	0	0	0	9
CCCCn1c(N)c(N(CCC(C)C)C(=O)COC(=O)c2ccc3ccccc3c2)c(=O)[nH]c1=O	nt	1	nt	23*	nt	-18
